Measured values as given in ChEMBL document CHEMBL4118191, “Novel oxazolxanthone derivatives as a new type of α-glucosidase inhibitor: synthesis, activities, inhibitory modes and synergetic effect” (Bioorg Med Chem, 2018).
Active and inactive are the calls of the source. The rule behind the calls is not given here.

How the values were obtained:
[1] = Inhibition of Saccharomyces cerevisiae alpha-glucosidase using PNP glycoside as substrate preincubated for 30 mins followed by substrate addition measured after 60 secs by spectrophotometric method
Procedure, shortened: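 Yeast α-glucosidase was pre-incubated with inhibitor for 30 min at 37 °C before substrate addition. The reaction ran 60 s at 37 °C and was read by absorbance at 400 nm. Five inhibitor concentrations were bracketed around a first-round IC50 estimate, each in triplicate, and mean values were taken.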

[2] = Non-competitive inhibition of Saccharomyces cerevisiae alpha-glucosidase using varying levels of PNP glycoside as substrate preincubated for 30 mins followed by substrate addition measured after 60 secs by Lineweaver-Burk plot analysis
Procedure, shortened: (§1)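 Mode of inhibition came from Lineweaver–Burk double-reciprocal plots. At each fixed inhibitor concentration, yeast α-glucosidase activity was measured over varying PNP glycoside concentrations. Enzyme–inhibitor mixtures were in 50 mM phosphate buffer, pH 6.8, with 5% v/v DMSO, and were pre-incubated 30 min at 37 °C before substrate addition. The reaction ran 60 s at 37 °C and was read at 400 nm.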

Saccharomyces cerevisiae [3] = assay: (§2) Inhibition of Saccharomyces cerevisiae alpha-glucosidase at 2 uM using PNP glycoside as substrate preincubated for 30 mins followed by substrate addition measured after 60 secs by spectrophotometric method relative to control
Procedure, shortened: (§3)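 Single-point inhibition of yeast α-glucosidase, tested individually and as a 1:1 molar mixture at a fixed total concentration of 2. Inhibitor and enzyme were pre-incubated 30 min at 37 °C, then substrate was added. The reaction ran 60 s at 37 °C with absorbance read at 400 nm. Percent inhibition is relative to control.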

Saccharomyces cerevisiae [4] = assay: as §2, with “Synergistic inhibition” for “Inhibition”, “1:1 molar ratio of compound to 5-hydroxy-2-(4-methoxyphenyl)-6H-xantheno [4, 3-d] oxazol-6-one” for “2 uM”; procedure, shortened: as §3
[5] = Solubility of the compound; type: physicochemical
Saccharomyces cerevisiae [6] = assay: Ratio of IC50 for synergistic inhibition of Saccharomyces cerevisiae alpha-glucosidase assessed as 5-hydroxy-2-(4-methoxyphenyl)-6H-xantheno [4, 3-d] oxazol-6-one IC50 to IC50 for Saccharomyces cerevisiae alpha-glucosidase
Procedure, shortened: (§4)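 Yeast α-glucosidase IC50 was determined for the two-inhibitor mixture at a 4:6 molar ratio and for each inhibitor alone. Pre-incubation was 30 min at 37 °C, followed by a 60 s reaction at 37 °C read at 400 nm. Five concentrations were run in triplicate and means taken. Ratios compare single-compound IC50 with mixture IC50.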

Saccharomyces cerevisiae [7] = assay: (§5) Synergistic inhibition of Saccharomyces cerevisiae alpha-glucosidase at 1:1 molar ratio of compound to 5-hydroxy-2-(4-methoxyphenyl)-6H-xantheno [4, 3-d] oxazol-6-one using PNP glycoside as substrate preincubated for 30 mins followed by substrate addition measured after 60 secs by spectrophotometric method relative to compound alone; procedure, shortened: as §3
Saccharomyces cerevisiae [8] = assay: Competitive inhibition of Saccharomyces cerevisiae alpha-glucosidase at 50 to 60 uM using varying levels of PNP glycoside as substrate preincubated for 30 mins followed by substrate addition measured after 60 secs by Lineweaver-Burk plot analysis; procedure, shortened: as §1
Saccharomyces cerevisiae [9] = assay: as §5, with “5-methoxy-2-(4-methoxyphenyl)-6H-xantheno” for “5-hydroxy-2-(4-methoxyphenyl)-6H-xantheno”; procedure, shortened: as §3
Saccharomyces cerevisiae [10] = assay: Ratio of compound alone IC50 to compound IC50 in presence of 5-methoxy-2-(4-methoxyphenyl)-6H-xantheno [4, 3-d] oxazol-6-one for Saccharomyces cerevisiae alpha-glucosidase; procedure, shortened: as §4
[11] = as §5, with “4:6” for “1:1”, “5-methoxy-2-(4-methoxyphenyl)-6H-xantheno” for “5-hydroxy-2-(4-methoxyphenyl)-6H-xantheno”, “method” for “method relative to compound alone”; procedure, shortened: as §4
Saccharomyces cerevisiae [12] = assay: as §5, with “5-methoxy-2-(4-methoxyphenyl)-6H-xantheno” for “5-hydroxy-2-(4-methoxyphenyl)-6H-xantheno”, “control” for “compound alone”; procedure, shortened: as §3

Row | Structure (SMILES) | IC50 [1] [µM] | also measured
1 | O=c1c2ccccc2oc2c1c(O)cc1oc(-c3ccc(C(F)(F)F)cc3)nc12 | 26.9 | –
2 | O=c1c2ccccc2oc2c1c(O)cc1oc(-c3ccc(O)cc3)nc12 | 7.3 | –
3 | O=c1c2ccccc2oc2c1c(O)cc1oc(-c3ccc(Br)cc3)nc12 | 11 | –
4 | Nc1ccc(-c2nc3c(cc(O)c4c(=O)c5ccccc5oc43)o2)cc1 | 8.3 | –
5 | Cc1ccc(-c2nc3c(cc(O)c4c(=O)c5ccccc5oc43)o2)cc1 | 19.1 | –
6 | O=c1c2ccccc2oc2c1c(O)cc1oc(-c3c(F)cc(F)cc3F)nc12 | 6.3 | Ki [2]: 6.8 µM
7 | O=c1c2ccccc2oc2c1c(O)cc1oc(-c3ccccc3)nc12 | 18.3 | –
8 | O=c1c2ccccc2oc2c([N+](=O)[O-])c(O)cc(O)c12 | 286 | –
9 | O=c1c2ccccc2oc2c1c(O)cc1oc(-c3ccc([N+](=O)[O-])cc3)nc12 | 24.5 | –
10 | O=c1c2ccccc2oc2c1c(O)cc1oc(-c3ccccc3F)nc12 | 8.4 | –
11 | OC[C@H]1NC[C@H](O)[C@@H](O)[C@@H]1O [DUVOGLUSTAT] | 60.3 | –
12 | COc1ccc(-c2nc3c(cc(OC)c4c(=O)c5ccccc5oc43)o2)cc1 | 8.6 | inhibition (Saccharomyces cerevisiae [3]): 20.3%; Ki [2]: 7.4 µM; inhibition (Saccharomyces cerevisiae [4]): 41.9%; solubility [5]: Soluble; Ratio IC50 (Saccharomyces cerevisiae [6]): 4; fold change (FC) (Saccharomyces cerevisiae [7]): 2
13 | O=c1c2ccccc2oc2c1c(O)cc1oc(-c3cccc(F)c3)nc12 | 8.9 | –
14 | Cc1nc2c(cc(O)c3c(=O)c4ccccc4oc32)o1 | 64.4 | inhibition (Saccharomyces cerevisiae [8]): Active
15 | O=c1c2ccccc2oc2cc(O)cc(O)c12 | 186 | –
16 | O=c1c2ccccc2oc2c1c(O)cc1oc(-c3ccc(Cl)cc3)nc12 | 8.8 | –
17 | O=c1c2ccccc2oc2c1c(O)cc1oc(C3CCCCC3)nc12 | 38.5 | –
18 | COc1cc2oc(-c3ccc(Cl)cc3)nc2c2oc3ccccc3c(=O)c12 | 9.9 | solubility [5]: Soluble
19 | COc1cc2oc(-c3ccccc3)nc2c2oc3ccccc3c(=O)c12 | 19.6 | solubility [5]: Soluble
20 | Nc1c(O)cc(O)c2c(=O)c3ccccc3oc12 | 127 | –
21 | O=c1c2ccccc2oc2c1c(O)cc1oc(-c3ccc(F)cc3)nc12 | 6.7 | –
22 | COc1ccc(-c2nc3c(cc(O)c4c(=O)c5ccccc5oc43)o2)cc1 | 7.1 | inhibition (Saccharomyces cerevisiae [3]): 21.7%; Ki [2]: 5.3 µM; fold change (FC) (Saccharomyces cerevisiae [9]): 2; Ratio IC50 (Saccharomyces cerevisiae [10]): 3.5; IC50 [11]: 1.9 µM; inhibition (Saccharomyces cerevisiae [12]): 41.9%
